Reference: ChEMBL document CHEMBL1145922, “1,2-benzisoxazole phosphorodiamidates as novel anticancer prodrugs requiring bioreductive activation” (J Med Chem, 2003)

How the values were obtained:
Assay type in all cases: functional
[1] = organism: Homo sapiens; test: Percent formation of compound upon incubation of 15 for 60 minutes with human P450 reductase microsomes in hypoxic condition in presence of NADPH and pCMBA at a concentration of 2 mM
Method in brief: (§1)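 Human or rat P450 reductase microsomes at 1 mg/mL protein, substrate 0.25 mM and cofactor 0.5 mM; pCMBA 2 mM where stated. Anaerobic samples purged with nitrogen 15–20 min in septum-sealed vials. 60 min at 37 °C, stopped with ice-cold methanol. Ketone metabolite quantified by HPLC (C-18, methanol/water 50:50, UV 254 nm) as percent of equimolar substrate. Mean of two experiments.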

[2] = organism: Rattus norvegicus; test: Percent formation of compound upon incubation of 15 with phenobarbit-induced rat liver microsomal fraction in hypoxic condition in presence of pCMBA at a concentration of 2 mM
Method in brief: (§2)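 Phenobarbital-induced rat liver microsomes; inhibitors SKF-525A (in methanol) or pCMBA (in DMF) at 0–4 mM final. pCMBA preincubated 30 min before NADPH; SKF-525A incubated 15 min with microsomes and NADPH. Hypoxic samples nitrogen-purged. Substrate 2.5 mM added, 30 min at 37 °C. Ketone metabolite by HPLC at 254 nm as percent of substrate; % inhibition relative to no inhibitor. Mean of two experiments.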

[3] = organism: Rattus norvegicus; test: Percent formation of compound upon incubation of 15 with phenobarbit-induced rat liver microsomal fraction in hypoxic condition in presence of pCMBA at a concentration of 4 mM; method in brief: as §2
[4] = organism: Rattus norvegicus; test: Percent formation of compound upon incubation of 15 with phenobarbit-induced rat liver microsomal fraction in oxic condition in presence of SKF-525A at a concentration of 0 mM; method in brief: as §2
[5] = organism: Rattus norvegicus; test: Percent formation of compound upon incubation of 15 with phenobarbit-induced rat liver microsomal fraction in oxic condition in presence of SKF-525A at a concentration of 4 mM; method in brief: as §2
[6] = organism: Rattus norvegicus; test: Percent formation of compound upon incubation of 15 with phenobarbit-induced rat liver microsomal fraction in oxic condition in presence of pCMBA at a concentration of 1 mM; method in brief: as §2
[7] = organism: Rattus norvegicus; test: Percent formation of compound upon incubation of 15 with phenobarbit-induced rat liver microsomal fraction in oxic condition in presence of pCMBA at a concentration of 2 mM; method in brief: as §2
[8] = organism: Rattus norvegicus; test: Percent formation of compound upon incubation of 15 with phenobarbit-induced rat liver microsomal fraction in oxic condition in presence of pCMBA at a concentration of 4 mM; method in brief: as §2
[9] = organism: Rattus norvegicus; test: Percent inhibition of formation of compound upon incubation of 15 with phenobarbit-induced rat liver microsomal fraction in oxic condition in presence of SKF-525A at a concentration of 2 mM; method in brief: as §2
[10] = organism: Rattus norvegicus; test: Percent inhibition of formation of compound upon incubation of 15 with phenobarbit-induced rat liver microsomal fraction in oxic condition in presence of SKF-525A at a concentration of 4 mM; method in brief: as §2
[11] = organism: Rattus norvegicus; test: Tested for formation of compound upon incubation of compound 15 for 30 minutes with rat liver cystolic fractions in hypoxic condition in the presence of NADPH
Method in brief: (§3)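 Phenobarbital-induced rat liver S-9, microsomal or cytosolic fraction with 5 mM cofactor (NADPH, NADH, benzaldehyde or 2-hydroxypyrimidine) or none. Substrate 2.5 mM final, added from methanol/water 50:50. Hypoxic vials purged with nitrogen 15–20 min. 30 min at 37 °C, quenched with ice-cold methanol. Ketone metabolite by HPLC at 254 nm as percent of equimolar substrate.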

[12] = organism: Rattus norvegicus; test: Tested for formation of compound upon incubation of compound 15 for 30 minutes with rat liver microsomal fractions in hypoxic condition in the absence of cofactor; method in brief: as §3
[13] = organism: Rattus norvegicus; test: Tested for formation of compound upon incubation of compound 15 for 30 minutes with rat liver microsomal fractions in hypoxic condition in the presence of NADPH; method in brief: as §3
[14] = organism: Rattus norvegicus; test: Tested for formation of compound upon incubation of compound 15 for 30 minutes with rat liver subcellular fractions in oxic condition in the presence of 2-hydroxypyrimidine
Method in brief: (§4)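 Phenobarbital-induced rat liver S-9 fraction (2 mL) with 5 mM cofactor (NADPH, NADH, benzaldehyde or 2-hydroxypyrimidine), substrate 2.5 mM final, added in methanol/water 50:50; aerobic, 30 min at 37 °C. Quenched with ice-cold methanol, proteins spun down, supernatant analysed by reverse-phase C-18 HPLC, UV 254 nm; ketone metabolite given as percent of equimolar substrate; three experiments.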

[15] = organism: Rattus norvegicus; test: Tested for formation of compound upon incubation of compound 15 for 30 minutes with rat liver subcellular fractions in oxic condition in the presence of NADH; method in brief: as §4
[16] = organism: Rattus norvegicus; test: Tested for formation of compound upon incubation of compound 15 for 30 minutes with rat liver subcellular fractions in oxic condition in the presence of benzaldehyde; method in brief: as §4
[17] = organism: Rattus norvegicus; test: Tested for formation of compound upon incubation of compound 15 for 30 minutes with uninduced rat liver S-9 fractions in hypoxic condition in the presence of NADPH
Method in brief: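 Uninduced rat liver S-9 (22.5 mg/mL protein, 2 mL) with 5 mM NADPH or no cofactor, substrate 2.5 mM final; hypoxic samples nitrogen-purged 15–20 min in septum-sealed vials, else aerobic; 30 min at 37 °C. Methanol quench, centrifugation, C-18 HPLC with UV 254 nm; metabolite as percent of equimolar substrate. NADPH runs three experiments, no-cofactor runs two.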

[18] = organism: Rattus norvegicus; test: Percent formation of compound upon incubation of 15 for 60 minutes with rat P450 reductase microsomes in oxic condition in presence of NADPAH; method in brief: as §1
[19] = organism: Rattus norvegicus; test: Percent formation of compound upon incubation of 15 with phenobarbit-induced rat liver microsomal fraction in hypoxic condition in presence of SKF-525A at a concentration of 0 mM; method in brief: as §2
[20] = organism: Rattus norvegicus; test: Tested for formation of compound upon incubation of compound 15 for 30 minutes with rat liver subcellular fractions in hypoxic condition in the presence of 2-hydroxypyrimidine; method in brief: as §3
[21] = organism: Rattus norvegicus; test: Tested for formation of compound upon incubation of compound 15 for 30 minutes with rat liver subcellular fractions in hypoxic condition in the presence of NADPH; method in brief: as §3
[22] = organism: Rattus norvegicus; test: Percent inhibition of formation of compound upon incubation of 15 with phenobarbit-induced rat liver microsomal fraction in hypoxic condition in presence of pCMBA at a concentration of 0 mM; method in brief: as §2
[23] = organism: Rattus norvegicus; test: Percent inhibition of formation of compound upon incubation of 15 with phenobarbit-induced rat liver microsomal fraction in hypoxic condition in presence of pCMBA at a concentration of 2 mM; method in brief: as §2
[24] = organism: Rattus norvegicus; test: Percent inhibition of formation of compound upon incubation of 15 with phenobarbit-induced rat liver microsomal fraction in oxic condition in presence of pCMBA at a concentration of 4 mM; method in brief: as §2
[25] = organism: Rattus norvegicus; test: Percent inhibition of formation of compound upon incubation of 15 with phenobarbit-induced rat liver microsomal fraction in hypoxic condition in presence of SKF-525A at a concentration of 2 mM; method in brief: as §2
[26] = organism: Rattus norvegicus; test: Percent inhibition of formation of compound upon incubation of 15 with phenobarbit-induced rat liver microsomal fraction in oxic condition in presence of SKF-525A at a concentration of 1 mM; method in brief: as §2
[27] = organism: Rattus norvegicus; test: Percent formation of compound upon incubation of 15 for 60 minutes with rat P450 reductase microsomes in hypoxic condition in presence of NADPAH; method in brief: as §1
[28] = organism: Rattus norvegicus; test: Percent formation of compound upon incubation of 15 with phenobarbit-induced rat liver microsomal fraction in hypoxic condition in presence of SKF-525A at a concentration of 4 mM; method in brief: as §2

Formation [1]: 0.6% | Formation [18]: 1.5% | Formation [27]: 1.7%
SMILES: CCC(=O)c1ccccc1O
Formation [2]: 1.2% | Formation [3]: 0.5% | Formation [4]: 44.9% | Formation [5]: 26.9% | Formation [6]: 0.5% | Formation [7]: 0.5% | Formation [8]: 0.7% | inhibition [9]: 14% | inhibition [10]: 40% | Formation [11]: 3.6% | Formation [12]: 0.4% | Formation [13]: 93% | Formation [14]: 0.6% | Formation [15]: 14.8% | Formation [16]: 0.7% | Formation [17]: 9.4% | Formation [19]: 70.8% | Formation [20]: 0.5% | Formation [21]: 88.5% | inhibition [22]: 0% | inhibition [23]: 99% | inhibition [24]: 99% | inhibition [25]: 29% | inhibition [26]: 18% | Formation [28]: 45%
